The test system of test [1] is KB. The experiment in a line: Cytotoxicity against human KB cells after 72 hrs. Format: functional, cell-based. The method, boiled down: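 KB cells in EMEM (4.5 g/L glucose, 10% FCS, 1% glutamine) seeded 5 × 10³/well, dosed after 24 h with compound in DMSO (<0.1%). 72 h exposure, then resazurin 2 h; fluorescence ex 560/em 590 nm. IC50 = 50% fluorescence decrease versus untreated; triplicate.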

A short description of test [2]: Inhibition of sheep brain tubulin polymerization. Further details: species or system Ovis aries. Put shortly:
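Sheep brain tubulin (about 2–3 mg/mL), purified by two assembly–disassembly cycles, in 0.1 M MES, 0.5 mM MgCl₂, 1 mM EGTA, 1 mM GTP, pH 6.6. Assembly followed by turbidity at 350 nm, 37 °C.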

For test [3], the system named is B16-F10. As to the kind of experiment: Antiproliferative activity against mouse B16F10 cells after 72 hrs. The test is classed as functional, cell-based. The note with it: B16-F10, 72 h. Put shortly:
(§1)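 Cells were seeded at 5 × 10³ per well and cultured for 24 h. Test compound in DMSO (under 0.1%) was then added for 72 h. Resazurin was added for 2 h, and fluorescence was read at ex 560 nm / em 590 nm. IC50 was taken as the concentration giving a 50% fall in fluorescence versus untreated cells. Runs were done in triplicate.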

The test system of test [4] is A549. As to the kind of experiment: Antiproliferative activity against human A549 cells after 72 hrs. Format: functional, cell-based. The note with it: A549, 72 h. Put shortly:
as §1

The subject of test [5] is MDA-MB-435. As to the kind of experiment: Antiproliferative activity against human MDA-MB-435 cells after 72 hrs. The test is classed as functional, cell-based. The note with it: MDA-MB-435, 72 h. Put shortly: as §1
The subject of test [6] is MDA-MB-231. The experiment in a line: Antiproliferative activity against human MDA-MB-231 cells after 72 hrs. The test is classed as functional, cell-based. To be noted: MDA-MB-231, 72 h. The method, boiled down: as §1
The test system of test [7] is HCT-116. The experiment in a line: Antiproliferative activity against human HCT116 cells after 72 hrs. Format: functional, cell-based. To be noted: HCT-116, 72 h. Put shortly:
as §1

A short description of test [8]: Antitumor activity against human U87 tumor transplanted in chick chorio-allantoic membrane assessed as reduction of tumor volume at 100 uM after 4 days. The test is classed as functional, U-87MG ATCC. Set-up: scale not given: the % may be the effect or the level left. Put shortly: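 On embryonic day 10, 5 × 10⁶ U87 glioma cells were placed on the chick CAM. On day 2 of tumor growth, size-matched tumors were split into groups. From day 3 to day 6, 20 µL of compound at 100 µM was applied locally once daily, and controls got solvent. Volume was calculated as V = 4/3πr³ with r = 1/2√(length × width), using six tumors per group.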

Test [9] is described as follows: Antitumor activity against human U87 tumor transplanted in chick chorio-allantoic membrane assessed as reduction of tumor volume at 10 uM after 4 days. Format: functional, U-87MG ATCC. Further details: scale not given: the % may be the effect or the level left. Put shortly: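 U87 glioma cells (5 × 10⁶ in 20 µL medium) grafted on chick CAM on embryonic day 10; size-matched tumors grouped on day 2. 20 µL drug at 10 µM applied locally once daily, days 3–6 of tumor growth; controls got solvent. Volume V = 4/3πr³ from length and width, six tumors per group.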

This is an account of results in ChEMBL document CHEMBL1150426, “New C5-alkylated indolobenzazepinones acting as inhibitors of tubulin polymerization: cytotoxic and antitumor activities” (J Med Chem, 2008).

Molecules are shown by their SMILES.

For orientation: IC50 means the concentration that inhibits the measured activity by half. Regarding `COc1ccc2[nH]c3c(c2c1)-c1ccccc1[C@H](C)NC3=O`, the IC50 in test [1] is 3500 nM; in test [2], 51000 nM.

The molecule `CC1NC(=O)c2[nH]c3ccccc3c2-c2ccccc21` (racemic) yielded an IC50 in test [1] of 280 nM.

For `COc1cc2c(c(OC)c1OC)-c1ccc(O)cc1[C@@H](NC(C)=O)CC2` [N-ACETYLCOLCHINOL], the IC50 came out at 75 nM in [1]; 3000 nM in test [2]; 72 nM in [3]; 250 nM in test [4]; 140 nM in test [5]; 700 nM in test [6]. This molecule came in with an IC50 in test [7] of 100 nM. Moreover, the Activity in [8] is 42%.

For the molecule `C[C@@H]1NC(=O)c2[nH]c3ccccc3c2-c2ccccc21`, the IC50 in test [1] turned out to be 80 nM; in [2], 1900 nM.

With `COc1cc2c(c(OC)c1OC)-c1ccc(OC)c(=O)cc1[C@@H](NC(C)=O)CC2` [COLCHICINE], the IC50 turned out to be 20 nM in test [1]; 29 nM in test [3]; 40 nM in test [5]; 70 nM in [6]; 40 nM in test [7]. Moreover, the Activity in test [9] came to 50%.

Take `CCC1NC(=O)c2[nH]c3ccc(F)cc3c2-c2ccccc21` (racemic): the IC50 in test [1] was 500 nM; in [2] it was 3600 nM.

In the case of `CCCCC1NC(=O)c2[nH]c3ccccc3c2-c2ccccc21` (racemic), the figures for the IC50 in test [1] and in test [2] were 35 nM and 1000 nM, respectively.

Molecule `CC1c2ccccc2-c2c(n(C)c3ccccc23)C(=O)N1C` (stereo not given) displayed an IC50 in [1] of 28000 nM.

Take `C[C@H]1NC(=O)c2[nH]c3ccccc3c2-c2ccccc21`: in [1], the midpoint of inhibition, the IC50, lay at 340 nM.

As for `CCCC1NC(=O)c2[nH]c3ccccc3c2-c2ccccc21` (racemic), the IC50 in [1] is 32 nM; in test [2], 2000 nM.

Regarding `CC1NC(=O)c2c(c3ccccc3n2C)-c2ccccc21` (racemic), the midpoint of inhibition in test [1], the IC50, lay at 7000 nM.

As to `O=C1NCc2ccccc2-c2c1[nH]c1ccccc21`, the midpoint of inhibition in [1], the IC50, lay at 550 nM.

For the molecule `CC(C)C1NC(=O)c2[nH]c3ccccc3c2-c2ccccc21` (racemic), the results for the IC50 in [1] and in test [2] were 280 nM and 1700 nM, respectively.

In the case of `CC[C@H]1NC(=O)c2[nH]c3ccccc3c2-c2ccccc21`, the figures for the IC50 in test [1] and in test [2] were 35 nM and 1800 nM, respectively.

In turn, `CC1NC(=S)c2[nH]c3ccccc3c2-c2ccccc21` (racemic) yielded an IC50 in test [1] of 360 nM.

In the case of `CC1NCc2[nH]c3ccccc3c2-c2ccccc21` (racemic), in [1], the IC50 stood at 12000 nM.
